Assay results taken from ChEMBL document CHEMBL1154371, “Cytotoxic xanthone constituents of the stem bark of Garcinia mangostana (mangosteen)” (J Nat Prod, 2009).
The source made the active and inactive calls. The calls are words filed in the database; no cut-off is given here.

Legend:
[1] = biological target: T1, Nuclear factor NF-kappa-B p105 subunit (Homo sapiens, UniProt P19838); experiment: Inhibition of p50 after 1 hr by ELISA
T1 sequence (P19838 whole entry): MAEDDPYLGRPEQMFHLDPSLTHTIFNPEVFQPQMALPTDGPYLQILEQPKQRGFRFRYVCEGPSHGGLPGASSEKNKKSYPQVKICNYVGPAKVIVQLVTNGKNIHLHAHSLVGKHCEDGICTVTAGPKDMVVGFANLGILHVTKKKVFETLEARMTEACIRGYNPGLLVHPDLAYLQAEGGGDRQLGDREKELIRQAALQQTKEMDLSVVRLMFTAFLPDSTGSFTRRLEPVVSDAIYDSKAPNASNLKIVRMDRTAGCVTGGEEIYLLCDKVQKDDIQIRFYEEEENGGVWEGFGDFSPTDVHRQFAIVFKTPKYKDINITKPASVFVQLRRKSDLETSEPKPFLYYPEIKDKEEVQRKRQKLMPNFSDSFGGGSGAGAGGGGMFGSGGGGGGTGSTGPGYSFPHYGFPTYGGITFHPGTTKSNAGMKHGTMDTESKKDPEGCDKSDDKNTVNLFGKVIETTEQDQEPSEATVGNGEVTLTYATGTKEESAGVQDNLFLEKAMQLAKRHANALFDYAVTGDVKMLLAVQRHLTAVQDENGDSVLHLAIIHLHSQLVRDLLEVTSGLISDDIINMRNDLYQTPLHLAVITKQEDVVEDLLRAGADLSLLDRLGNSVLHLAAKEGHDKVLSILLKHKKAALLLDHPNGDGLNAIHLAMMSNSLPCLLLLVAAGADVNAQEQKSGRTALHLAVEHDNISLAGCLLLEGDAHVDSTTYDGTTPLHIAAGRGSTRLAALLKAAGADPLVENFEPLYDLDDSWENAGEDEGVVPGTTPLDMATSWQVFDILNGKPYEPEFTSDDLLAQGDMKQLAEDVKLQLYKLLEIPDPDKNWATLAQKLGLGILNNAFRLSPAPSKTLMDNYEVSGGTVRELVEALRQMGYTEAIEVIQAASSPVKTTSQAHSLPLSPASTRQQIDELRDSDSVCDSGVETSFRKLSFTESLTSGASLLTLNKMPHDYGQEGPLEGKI

Transcription factor p65 = Transcription factor p65 (Homo sapiens, UniProt Q04206); experiment: Inhibition of nuclear factor NF-kappa-B p65 subunit after 1 hr by ELISA
HT-29 [2] = experiment: Cytotoxicity against human HT-29 cells; assay type: functional; conditions: read-out: ED50 (the source's name)
Procedure, shortened: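 HT-29 human colon cancer cells. Camptothecin was the positive control. Cytotoxic potency is given as ED50.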

HT-29 [3] = experiment: Growth inhibition of human HT-29 cells implanted at intraperitoneal compartment of NCr nu/nu mouse at 2.5 mg/kg to 20 mg/kg by hollow fiber assay; assay type: functional, organism-based
Procedure, shortened: (§1)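 Cells were loaded into hollow fibers and implanted at the intraperitoneal site of mice. Compound was given at 2.5, 5, 10 and 20 mg/kg. Paclitaxel at 20 mg/kg was the positive control.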

LNCaP = experiment: Growth inhibition of human LNCAP cells implanted at intraperitoneal compartment of NCr nu/nu mouse at 2.5 mg/kg to 20 mg/kg by hollow fiber assay; assay type: functional, organism-based; procedure, shortened: as §1
MCF7 = experiment: Growth inhibition of human MCF7 cells implanted at intraperitoneal compartment of NCr nu/nu mouse at 2.5 mg/kg to 20 mg/kg by hollow fiber assay; assay type: functional, organism-based

Chain of Transcription factor p65 (Q04206 whole entry): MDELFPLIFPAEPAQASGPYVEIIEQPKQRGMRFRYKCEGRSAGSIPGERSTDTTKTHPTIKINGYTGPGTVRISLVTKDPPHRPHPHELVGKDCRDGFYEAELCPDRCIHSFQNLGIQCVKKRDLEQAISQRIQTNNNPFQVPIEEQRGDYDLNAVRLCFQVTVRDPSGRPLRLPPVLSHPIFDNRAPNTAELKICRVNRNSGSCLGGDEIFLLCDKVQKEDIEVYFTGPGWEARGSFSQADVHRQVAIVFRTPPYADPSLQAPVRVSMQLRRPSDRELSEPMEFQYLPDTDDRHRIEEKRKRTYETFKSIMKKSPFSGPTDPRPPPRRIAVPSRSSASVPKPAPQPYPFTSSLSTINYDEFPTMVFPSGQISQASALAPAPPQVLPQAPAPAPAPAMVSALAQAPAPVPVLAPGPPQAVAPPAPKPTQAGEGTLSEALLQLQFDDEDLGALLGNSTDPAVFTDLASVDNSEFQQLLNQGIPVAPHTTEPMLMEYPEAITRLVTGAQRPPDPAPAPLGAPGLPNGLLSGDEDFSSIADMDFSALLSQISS

IC50 [1] [µM]	IC50 (Transcription factor p65) [µM]	SMILES	EC50 (HT-29 [2]) [µM]	growth inhibition (GI) (HT-29 [3])	growth inhibition (GI) (LNCaP)	growth inhibition (GI) (MCF7)
> 20	> 20	COc1cc2oc3cc(O)c(OC)c(CC=C(C)C)c3c(=O)c2c2c1CC(O)C(C)(C)O2 (stereo not given)				
> 20	> 20	COc1c(O)cc2oc3cc(O)c4c(c3c(=O)c2c1CC=C(C)C)OC(C)(C)C(O)C4 (stereo not given)				
		COc1c(O)cc2oc3cc4c(c(O)c3c(=O)c2c1CC=C(C)C)C[C@H](C(C)(C)O)O4	> 10			
7.5	12.1	COc1cc2oc3cc(O)c(OC)c(CC=C(C)C)c3c(=O)c2c(O)c1CC=C(C)C	1.7			
		COc1c(O)cc2oc3cc4c(c(O)c3c(=O)c2c1CC=C(C)C)CCC(C)(C)O4	4.9			
> 20	11.3	CC(C)=CCc1c(O)c(CC=C(C)C)c2oc3c(O)cccc3c(=O)c2c1O [8-DEOXYGARTANIN]	> 10			
		CC[C@@]1(O)C(=O)OCc2c1cc1n(c2=O)Cc2cc3ccccc3nc2-1 [CAMPTOTHECIN]	0.06			
> 20	3.2	COc1c(O)cc2oc3cc(O)c(CC=C(C)C)c(O)c3c(=O)c2c1CCC(C)(C)O [GARCINONE D]	2.3			
> 20	19	CC(C)=CCc1c(O)c(CC=C(C)C)c2oc3c(O)ccc(O)c3c(=O)c2c1O [GARTANIN]	> 10			
> 20	15.9	COc1c(O)cc2oc3cc(O)c(CC=C(C)C)c(O)c3c(=O)c2c1CC=C(C)C [MANGOSTIN]	1.7	inactive	inactive	inactive

SMILES	IC50 [1] [µM]	IC50 (Transcription factor p65) [µM]	EC50 (HT-29 [2]) [µM]	growth inhibition (GI) (HT-29 [3])	growth inhibition (GI) (LNCaP)	growth inhibition (GI) (MCF7)
COc1c(O)cc2oc3cc4c(c(O)c3c(=O)c2c1CC=C(C)C)[C@@H](c1c(O)c(CC=C(C)C)c(O)c2c(=O)c3c(CC=C(C)C)c(OC)c(O)cc3oc12)[C@H](C(C)(C)O)O4 [CRATOXYXANTHONE]	> 20	> 20				
COc1c(O)cc2oc3cc4c(c(O)c3c(=O)c2c1CC=C(C)C)C=CC(C)(C)O4 [MANGOSTANIN]	> 20	> 20	9.1			
